In ChEMBL document CHEMBL3271940, “Monoquaternary neuromuscular blocking agents based on 1-tetralone and 1-indanone” (J Med Chem, 1976):

What was measured:
Felis catus [1] = species on record: Felis catus; experiment: Neuromuscular blocking activity in cat assessed as blockade of tibialis muscle twitches; format: functional
Summary of the method: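 The reported value is the dose that produced 50% blockade of muscle twitches, given ± standard error together with the number of determinations.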

Felis catus [2] = species on record: Felis catus; experiment: Neuromuscular blocking activity in cat assessed as time duration of action of blockade of tibialis muscle twitches at ED50; format: functional
[3] = Dissociation constant, pKa of the compound in water; format: physicochemical

| pKa [3] | SMILES | ED50 (Felis catus [1]) [µmol/kg] | Time (Felis catus [2]) [min] |
| --- | --- | --- | --- |
| 2.5 | C[N+](C)(C)c1ccc2c(c1)CCC/C2=N\N.[I-] | 0.16 | 5.2 |
| – | C[N+](C)(C)c1cccc2c1CCC/C2=N\N.Cc1ccc(S(=O)(=O)[O-])cc1 | > 10 | – |
| – | C[N+](C)(C)c1ccc2c(c1)/C(=N/N)CCC2.[I-] | > 10 | – |
| – | C[N+](C)(C)c1ccc2c(c1)CC/C2=N\N.[I-] | 0.44 | 10 |
| – | C[N+](C)(C)c1cccc2c1CC/C2=N\N.[I-] | > 10 | – |
| – | C[N+](C)(C)c1ccc2c(c1)/C(=N/N)CC2.[I-] | 3.98 | 17.1 |
| – | CN(C)/N=C1\CCCc2cc([N+](C)(C)C)ccc21.[I-] | > 10 | – |
| – | C[N+](C)(C)CCOC(=O)CCC(=O)OCC[N+](C)(C)C.[Cl-].[Cl-] [SUCCINYLCHOLINE CHLORIDE] | 0.1 | 4.4 |
